# Results gathered from unrelated publications.
# Lines come from different studies, so protocols differ.
# OPRD1: Delta-type opioid receptor (OPRD1, Homo sapiens, UniProt P41143)
# gag-pol reverse transcriptase: Gag-Pol polyprotein, reverse transcriptase (gag-pol, Human immunodeficiency virus 1, UniProt P03366)
# CA2: Carbonic anhydrase 2 (CA2, Homo sapiens, UniProt P00918)
# PLG trypsin-like site: Plasminogen, trypsin-like site (PLG, Homo sapiens, UniProt P00747)
Compound,target,read-out,mode,technique,pH,quantity,result
Cn1cc(-c2cccc(N3CCc4c(sc5c4CC(C)(C)C5)C3=O)c2CO)cc(Nc2ccncn2)c1=O,"Receptor tyrosine-protein kinase erbB-2 (ERBB2, Homo sapiens, UniProt P04626)",enzyme activity,inhibitor,FRET,,Ki,1.75 µM
O=C(CCCOc1cccc(Br)c1)N[C@H]1C[C@@H]2C[C@@H]2C1=O (relative stereo),"Transcriptional activator protein LasR (lasR, Pseudomonas aeruginosa, UniProt P25084, A127W)",reporter gene,agonist,,,EC50,0.2 µM
CCCC[C@H](CNCc1ccccc1)N1CCN(CC2CCCCCC2)[C@H](Cc2ccc(O)cc2)C1,OPRD1,cell-free assay,,,,IC50,> 10 µM
Cc1cn([C@@H]2CC[C@H](OC(C(=O)O)C(=O)O)C2)c(=O)[nH]c1=O,gag-pol reverse transcriptase,enzyme activity,inhibitor,radiometric,,IC50,20 µM
Cc1cc(/C=C/C#N)cc(C)c1Nc1ccnc(Nc2ccc(C#N)cc2)n1,gag-pol reverse transcriptase,binding,,SPR,,Kd,2.53 µM
Cc1ccnc(S)c1,CA2,enzyme activity,inhibitor,absorbance,pH 8,Ki,7000 µM
CCC[C@H](CNC)NC[C@@H](CCC)NCC1CCCCCC1,OPRD1,cell-free assay,,,,IC50,> 10 µM
CC(C)(C)[C@H](NC(=O)[C@H](CCCNC(=N)N)NC(=O)Cc1ccc(CN)cc1)C(=O)N[C@@H](CCONC(=N)N)C(=O)NCc1ccc(C(=N)N)cc1,PLG trypsin-like site,enzyme activity,inhibitor,,pH 8,Ki,3.3 µM
Cc1cc(O)cc(C)c1C[C@H](N)C(=O)N[C@H](C)C(=O)NCC(=O)N[C@@H](Cc1ccc(Cl)cc1)C(=O)N(C)CCC[C@@]1(c2ccc(F)cc2)OCc2cc(C#N)ccc21,"Alpha-2A adrenergic receptor (ADRA2A, Homo sapiens, UniProt P08913)",ligand displacement,,radioligand,,Ki,4.7 µM
CS(=O)(=O)c1cccc(OCCCC(=O)N[C@H]2C[C@@H]3C[C@@H]3C2=O)c1 (relative stereo),"Transcriptional activator protein LasR (lasR, Pseudomonas aeruginosa, UniProt P25084, A127W/Y93F)",reporter gene,agonist,,,EC50,0.35 µM
CC(C)(C)[C@H](NC(=O)[C@H](CCCNC(=N)N)NC(=O)Cc1ccc(CNC(=N)N)cc1)C(=O)N[C@@H](CCCNC(=N)N)C(=O)NCc1ccc(C(=N)N)cc1,PLG trypsin-like site,enzyme activity,inhibitor,,pH 8,Ki,3.5 µM
CNC[C@H](Cc1ccc(O)cc1)NC[C@H](Cc1ccc(O)cc1)NCC1CCC(C)CC1 (some centres unmarked),OPRD1,cell-free assay,,,,IC50,> 10 µM
On1ccccc1=S,CA2,enzyme activity,inhibitor,absorbance,,Ki,567 µM
CCC[C@H](CNC)NC[C@@H](CCC)NCCC1CC2CCC1C2 (some centres unmarked),OPRD1,cell-free assay,,,,IC50,> 10 µM
CC(C)(C)[C@H](NC(=O)[C@H](CCCNC(=N)N)NC(=O)Cc1ccc(CNC(=N)N)cc1)C(=O)N[C@@H](CCONC(=N)N)C(=O)NCc1ccc(C(=N)N)cc1,PLG trypsin-like site,enzyme activity,inhibitor,,pH 8,Ki,3.1 µM
On1c(=S)ccc2ccccc21,CA2,enzyme activity,inhibitor,absorbance,pH 8,Ki,730 µM
O=c1c(O)c(-c2ccc(O[C@@H]3O[C@H](CO)[C@@H](O)[C@H](O)[C@H]3O)c(O)c2)oc2cc(O)cc(O)c12,CA2,enzyme activity,inhibitor,absorbance,,Ki,0.0222 µM
